Tests used:
[1] = target: Dipeptidyl peptidase 8 (Homo sapiens, UniProt Q6V1X1); experiment: Inhibition of C-terminal His-tagged DPP8 (unknown origin) expressed in COS7 cells using H-Ala-Pro-pNA substrate preincubated for 15 mins; assay type: cell-based, COS-7
[2] = test system: Rattus norvegicus; experiment: Dose normalized AUC in rat at 1 mg/kg, iv and 2 mg/kg, po; assay type: ADME, organism-based; conditions: in vivo
How it was run: (§1)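 Rats received 1 mg/kg iv plus 2 mg/kg po, or 0.4 mg/kg iv alone. Plasma clearance is reported in ml/min/kg, half-life in h, and AUC normalized to dose in µM h/mg/kg.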

[3] = Half life in rat at 1 mg/kg, iv and 2 mg/kg, po; assay type: ADME, organism-based; conditions: in vivo; how it was run: as §1
[4] = target: T1, Prolyl endopeptidase FAP (Bos taurus, UniProt A5D7B7); experiment: Inhibition of bovine serum FAP
T1 sequence (A5D7B7 whole entry): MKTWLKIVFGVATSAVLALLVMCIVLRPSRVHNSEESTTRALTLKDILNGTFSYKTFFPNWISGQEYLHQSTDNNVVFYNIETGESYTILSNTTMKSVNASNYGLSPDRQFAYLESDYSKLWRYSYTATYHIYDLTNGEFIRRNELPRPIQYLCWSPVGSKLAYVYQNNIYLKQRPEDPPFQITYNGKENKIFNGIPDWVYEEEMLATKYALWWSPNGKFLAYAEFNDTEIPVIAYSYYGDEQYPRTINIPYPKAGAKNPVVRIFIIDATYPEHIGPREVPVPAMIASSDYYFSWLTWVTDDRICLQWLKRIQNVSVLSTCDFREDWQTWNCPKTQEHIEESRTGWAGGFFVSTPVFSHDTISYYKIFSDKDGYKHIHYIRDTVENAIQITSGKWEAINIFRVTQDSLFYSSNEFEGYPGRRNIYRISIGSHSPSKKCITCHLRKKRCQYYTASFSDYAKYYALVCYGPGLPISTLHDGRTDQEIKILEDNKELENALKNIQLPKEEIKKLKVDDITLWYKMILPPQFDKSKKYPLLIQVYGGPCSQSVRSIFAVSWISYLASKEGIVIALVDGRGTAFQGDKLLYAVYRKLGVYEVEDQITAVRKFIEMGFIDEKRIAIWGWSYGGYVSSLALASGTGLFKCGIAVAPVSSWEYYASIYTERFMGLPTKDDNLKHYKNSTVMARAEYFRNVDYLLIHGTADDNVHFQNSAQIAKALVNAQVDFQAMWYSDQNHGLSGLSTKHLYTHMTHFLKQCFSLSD

[5] = target: Dipeptidyl peptidase 2 (Homo sapiens, UniProt Q9UHL4); experiment: Inhibition of N-terminal FLAG tagged human QPP expressed in Sf9 cells using Nle-Pro-AMC substrate after 30 mins by plate reader analysis
[6] = Plasma clearance in rat at 1 mg/kg, iv and 2 mg/kg, po; assay type: ADME, organism-based; how it was run: as §1
[7] = Oral bioavailability in rat at 2 mg/kg; assay type: ADME, organism-based; conditions: in vivo; how it was run: as §1
[8] = target: Voltage-gated inwardly rectifying potassium channel KCNH2 (Homo sapiens, UniProt Q12809); experiment: Inhibition of human ERG assessed as reduction in IKr current
Voltage-gated inwardly rectifying potassium channel KCNH2, sequence (Q12809 whole entry): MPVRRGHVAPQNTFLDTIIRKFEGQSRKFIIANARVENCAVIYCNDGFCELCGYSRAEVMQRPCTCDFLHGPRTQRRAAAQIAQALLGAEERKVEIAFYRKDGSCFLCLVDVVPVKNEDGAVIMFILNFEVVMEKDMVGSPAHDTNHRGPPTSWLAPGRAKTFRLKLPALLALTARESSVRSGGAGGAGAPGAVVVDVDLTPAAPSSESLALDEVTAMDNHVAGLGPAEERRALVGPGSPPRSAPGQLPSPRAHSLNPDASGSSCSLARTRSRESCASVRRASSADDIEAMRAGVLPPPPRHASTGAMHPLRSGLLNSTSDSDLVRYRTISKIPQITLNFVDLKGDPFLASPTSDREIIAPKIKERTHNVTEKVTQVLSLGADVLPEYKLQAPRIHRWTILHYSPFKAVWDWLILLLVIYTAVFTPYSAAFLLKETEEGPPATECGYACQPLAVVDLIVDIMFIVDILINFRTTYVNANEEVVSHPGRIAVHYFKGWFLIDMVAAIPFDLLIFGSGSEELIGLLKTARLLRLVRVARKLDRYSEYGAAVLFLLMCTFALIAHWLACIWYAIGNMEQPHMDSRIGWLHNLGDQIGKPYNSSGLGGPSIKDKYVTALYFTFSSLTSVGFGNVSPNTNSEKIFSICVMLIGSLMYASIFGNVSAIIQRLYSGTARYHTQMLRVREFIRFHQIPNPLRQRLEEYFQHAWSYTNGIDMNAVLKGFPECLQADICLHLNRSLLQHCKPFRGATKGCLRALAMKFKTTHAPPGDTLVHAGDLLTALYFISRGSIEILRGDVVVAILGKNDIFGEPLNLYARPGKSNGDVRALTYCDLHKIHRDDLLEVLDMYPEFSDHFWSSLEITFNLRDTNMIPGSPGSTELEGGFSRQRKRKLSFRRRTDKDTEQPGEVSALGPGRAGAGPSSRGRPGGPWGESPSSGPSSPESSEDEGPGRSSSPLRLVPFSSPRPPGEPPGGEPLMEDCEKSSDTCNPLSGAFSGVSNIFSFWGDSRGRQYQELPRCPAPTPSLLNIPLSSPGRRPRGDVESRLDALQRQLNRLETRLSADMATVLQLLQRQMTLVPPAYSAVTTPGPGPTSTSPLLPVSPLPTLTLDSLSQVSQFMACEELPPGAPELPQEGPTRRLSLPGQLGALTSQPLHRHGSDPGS

[9] = target: Voltage-dependent L-type calcium channel subunit alpha-1C (Homo sapiens, UniProt Q13936); experiment: […]
Voltage-dependent L-type calcium channel subunit alpha-1C, sequence (Q13936 whole entry): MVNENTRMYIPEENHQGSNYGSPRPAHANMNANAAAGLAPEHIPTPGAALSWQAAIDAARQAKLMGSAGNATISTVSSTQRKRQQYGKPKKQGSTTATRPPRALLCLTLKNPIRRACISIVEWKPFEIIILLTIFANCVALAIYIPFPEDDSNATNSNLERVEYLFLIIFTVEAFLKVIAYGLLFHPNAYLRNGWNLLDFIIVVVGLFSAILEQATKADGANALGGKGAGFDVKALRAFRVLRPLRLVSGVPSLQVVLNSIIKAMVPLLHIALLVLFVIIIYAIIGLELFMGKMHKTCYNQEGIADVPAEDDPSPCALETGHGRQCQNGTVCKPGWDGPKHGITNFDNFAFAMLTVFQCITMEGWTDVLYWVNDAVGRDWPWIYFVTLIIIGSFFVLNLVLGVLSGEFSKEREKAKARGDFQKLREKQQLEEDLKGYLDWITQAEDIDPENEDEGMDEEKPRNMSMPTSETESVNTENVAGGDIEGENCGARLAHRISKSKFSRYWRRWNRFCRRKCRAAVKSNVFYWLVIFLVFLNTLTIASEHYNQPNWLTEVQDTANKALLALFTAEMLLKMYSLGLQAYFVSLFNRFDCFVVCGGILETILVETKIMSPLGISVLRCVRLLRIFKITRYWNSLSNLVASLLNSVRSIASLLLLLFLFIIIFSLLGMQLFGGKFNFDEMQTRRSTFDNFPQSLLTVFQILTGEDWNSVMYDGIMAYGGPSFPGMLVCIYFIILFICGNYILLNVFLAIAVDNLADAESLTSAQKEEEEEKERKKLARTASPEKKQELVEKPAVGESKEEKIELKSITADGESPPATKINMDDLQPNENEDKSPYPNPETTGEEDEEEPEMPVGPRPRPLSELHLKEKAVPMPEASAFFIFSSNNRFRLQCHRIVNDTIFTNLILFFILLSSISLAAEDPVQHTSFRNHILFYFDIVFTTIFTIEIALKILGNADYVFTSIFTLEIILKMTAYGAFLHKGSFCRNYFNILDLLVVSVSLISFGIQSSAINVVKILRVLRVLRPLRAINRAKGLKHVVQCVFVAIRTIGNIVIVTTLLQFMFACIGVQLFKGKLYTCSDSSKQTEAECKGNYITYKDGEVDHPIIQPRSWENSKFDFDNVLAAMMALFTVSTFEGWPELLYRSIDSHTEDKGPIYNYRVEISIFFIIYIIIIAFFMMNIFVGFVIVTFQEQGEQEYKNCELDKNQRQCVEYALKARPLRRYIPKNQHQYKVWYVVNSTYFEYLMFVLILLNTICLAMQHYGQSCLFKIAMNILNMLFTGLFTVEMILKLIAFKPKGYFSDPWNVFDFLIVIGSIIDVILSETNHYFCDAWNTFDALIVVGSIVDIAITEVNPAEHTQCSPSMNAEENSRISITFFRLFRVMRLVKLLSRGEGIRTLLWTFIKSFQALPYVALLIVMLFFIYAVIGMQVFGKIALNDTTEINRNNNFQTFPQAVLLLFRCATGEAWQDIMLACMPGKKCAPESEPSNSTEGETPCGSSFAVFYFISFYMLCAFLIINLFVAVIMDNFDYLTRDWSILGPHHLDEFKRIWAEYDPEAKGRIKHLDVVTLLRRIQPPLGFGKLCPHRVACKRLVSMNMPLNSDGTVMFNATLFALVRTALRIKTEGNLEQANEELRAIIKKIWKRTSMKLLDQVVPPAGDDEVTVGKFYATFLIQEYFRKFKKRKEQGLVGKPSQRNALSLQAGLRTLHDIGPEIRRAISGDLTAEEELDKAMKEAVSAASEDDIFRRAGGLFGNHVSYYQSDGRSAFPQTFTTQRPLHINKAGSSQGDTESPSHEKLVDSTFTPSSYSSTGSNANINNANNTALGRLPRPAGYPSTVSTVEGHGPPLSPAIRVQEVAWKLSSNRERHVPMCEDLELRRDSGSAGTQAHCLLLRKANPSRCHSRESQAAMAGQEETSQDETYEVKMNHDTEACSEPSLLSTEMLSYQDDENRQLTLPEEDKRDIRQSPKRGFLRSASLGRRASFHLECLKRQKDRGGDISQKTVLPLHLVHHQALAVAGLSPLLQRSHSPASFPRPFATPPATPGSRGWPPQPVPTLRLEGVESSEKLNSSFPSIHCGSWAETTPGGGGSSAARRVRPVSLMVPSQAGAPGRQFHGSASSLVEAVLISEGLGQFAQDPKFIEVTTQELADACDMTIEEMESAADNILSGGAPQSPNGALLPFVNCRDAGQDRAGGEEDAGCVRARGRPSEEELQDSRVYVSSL

[10] = test system: Canis familiaris; experiment: Dose normalized AUC in dog at 1 mg/kg, iv and 2 mg/kg, po; assay type: ADME, organism-based, Canis lupus familiaris; conditions: in vivo
How it was run: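 Dogs were dosed 1 mg/kg iv and 2 mg/kg po. AUC is reported normalized to dose in µM h/mg/kg.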

[11] = Half life in dog at 1 mg/kg, iv and 2 mg/kg, po; assay type: ADME, organism-based, Canis lupus familiaris; conditions: in vivo
[12] = Plasma clearance in dog at 1 mg/kg, iv and 2 mg/kg, po; assay type: ADME, organism-based, Canis lupus familiaris
[13] = Oral bioavailability in dog at 2 mg/kg; assay type: ADME, organism-based, Canis lupus familiaris; conditions: in vivo

Dipeptidyl peptidase 8, sequence (Q6V1X1 whole entry): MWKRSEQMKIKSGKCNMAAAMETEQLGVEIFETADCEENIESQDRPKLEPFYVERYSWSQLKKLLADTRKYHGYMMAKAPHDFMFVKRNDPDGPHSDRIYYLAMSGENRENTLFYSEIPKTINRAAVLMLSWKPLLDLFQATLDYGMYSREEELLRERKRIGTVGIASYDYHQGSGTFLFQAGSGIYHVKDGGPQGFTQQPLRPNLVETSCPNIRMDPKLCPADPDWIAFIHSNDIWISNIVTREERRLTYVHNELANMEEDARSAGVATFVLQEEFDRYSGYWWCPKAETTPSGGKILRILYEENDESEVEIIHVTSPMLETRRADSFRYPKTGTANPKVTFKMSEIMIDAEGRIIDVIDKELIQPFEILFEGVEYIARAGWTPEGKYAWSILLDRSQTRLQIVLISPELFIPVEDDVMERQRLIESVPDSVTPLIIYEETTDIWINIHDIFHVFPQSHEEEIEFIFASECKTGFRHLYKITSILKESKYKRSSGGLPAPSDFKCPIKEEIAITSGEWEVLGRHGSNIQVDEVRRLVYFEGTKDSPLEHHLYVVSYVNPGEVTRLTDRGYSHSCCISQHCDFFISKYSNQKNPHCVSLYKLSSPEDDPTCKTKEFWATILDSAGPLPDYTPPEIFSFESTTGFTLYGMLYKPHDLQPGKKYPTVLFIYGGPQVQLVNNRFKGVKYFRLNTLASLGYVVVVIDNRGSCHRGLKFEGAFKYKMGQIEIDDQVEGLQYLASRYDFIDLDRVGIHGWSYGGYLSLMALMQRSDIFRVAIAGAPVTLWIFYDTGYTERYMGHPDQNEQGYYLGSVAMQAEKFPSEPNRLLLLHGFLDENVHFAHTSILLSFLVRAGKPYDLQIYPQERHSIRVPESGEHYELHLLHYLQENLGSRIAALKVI

In the case of N[C@H]1C[C@@H](N2Cc3[nH]nc(NC(=O)C4CC4)c3C2)CO[C@@H]1c1cc(F)ccc1F, the IC50 [1] is reported as > 100 µM, the AUC/dose [2] is reported as 0.6 µM·h/mg/kg and the half-life [3] is reported as 330 min. The IC50 [4] was 22 µM, the IC50 [5] was > 100 µM and the clearance [6] was 64 mL/min/kg.
In the case of N[C@H]1C[C@@H](N2Cc3cn(S(=O)(=O)C(F)(F)F)nc3C2)CO[C@@H]1c1cc(F)ccc1F, the IC50 [1] is reported as > 100 µM, the IC50 [4] is reported as > 100 µM and the IC50 [5] is reported as > 100 µM.
For N[C@H]1C[C@@H](N2Cc3[nH]nc(NS(=O)(=O)Cc4ccncc4)c3C2)CO[C@@H]1c1cc(F)ccc1F, the IC50 [1] was > 100 µM and the IC50 [4] was 60 µM.
For N[C@H]1C[C@@H](N2Cc3cnn(S(=O)(=O)C4CCCC4)c3C2)CO[C@@H]1c1cc(F)ccc1F, the IC50 [1] was > 100 µM, the AUC/dose [2] was 0.4 µM·h/mg/kg and the half-life [3] was 30 min. For the same compound, the IC50 [4] was 26 µM, the IC50 [5] was > 100 µM and the clearance [6] was 96 mL/min/kg.
Cn1cnc(S(=O)(=O)n2cc3c(n2)CN([C@H]2CO[C@H](c4cc(F)ccc4F)[C@@H](N)C2)C3)c1 gave an IC50 [4] of 95 µM.
In the case of N[C@H]1C[C@@H](N2Cc3[nH]nc(S(=O)(=O)c4ccccc4)c3C2)CO[C@@H]1c1cc(F)ccc1F, the IC50 [4] is reported as 14 µM.
For Cn1cnc(S(=O)(=O)n2ncc3c2CN([C@H]2CO[C@H](c4cc(F)ccc4F)[C@@H](N)C2)C3)c1, the IC50 [4] was 45 µM.
With N[C@H]1C[C@@H](N2Cc3cn(S(=O)(=O)c4cccc(C(F)(F)F)c4)nc3C2)CO[C@@H]1c1cc(F)ccc1F the IC50 [4] was > 100 µM and the IC50 [5] was > 100 µM.
For CC(C)S(=O)(=O)n1cc2c(n1)CN([C@H]1CO[C@H](c3cc(F)ccc3F)[C@@H](N)C1)C2, the IC50 [1] was > 100 µM, the AUC/dose [2] was 5.6 µM·h/mg/kg and the half-life [3] was 78 min. The IC50 [4] was > 100 µM, the IC50 [5] was > 100 µM and the bioavailability [7] was 93%. For the same compound, the clearance [6] was 7 mL/min/kg.
For N[C@H]1C[C@@H](N2Cc3cn[nH]c3C2)CO[C@@H]1c1cc(F)ccc1F, the IC50 [8] was > 30 µM, the IC50 [9] was > 30 µM and the IC50 [4] was > 100 µM. The AUC/dose [10] was 16 µM·h/mg/kg.
In the case of CCC(=O)Nc1n[nH]c2c1CN([C@H]1CO[C@H](c3cc(F)ccc3F)[C@@H](N)C1)C2, the IC50 [1] is reported as > 100 µM, the AUC/dose [2] is reported as 0.7 µM·h/mg/kg and the half-life [3] is reported as 132 min. For the same compound, the IC50 [4] was 47 µM, the IC50 [5] was > 100 µM and the clearance [6] was 60 mL/min/kg.
In the case of CS(=O)(=O)n1cc2c(n1)CN([C@H]1CO[C@H](c3cc(F)ccc3F)[C@@H](N)C1)C2 [OMARIGLIPTIN], the IC50 [1] is reported as > 100 µM, the AUC/dose [2] is reported as 48 µM·h/mg/kg and the IC50 [9] is reported as > 30 µM. The half-life [11] was 1320 min, the clearance [12] was 0.9 mL/min/kg and the IC50 [4] was > 100 µM. The bioavailability [13] was 100%, the AUC/dose [10] was 54 µM·h/mg/kg and the IC50 [5] was > 100 µM.
In the case of N[C@H]1C[C@@H](N2Cc3[nH]nc(NS(=O)(=O)C4CC4)c3C2)CO[C@@H]1c1cc(F)ccc1F, the AUC/dose [2] is reported as 1.6 µM·h/mg/kg, the half-life [3] is reported as 90 min and the IC50 [4] is reported as 3.8 µM. For the same compound, the IC50 [5] was > 100 µM and the clearance [6] was 24 mL/min/kg.
With CS(=O)(=O)Nc1n[nH]c2c1CN([C@H]1CO[C@H](c3cc(F)ccc3F)[C@@H](N)C1)C2 the IC50 [1] was > 100 µM, the AUC/dose [2] was 2.5 µM·h/mg/kg and the half-life [3] was 120 min. For the same compound, the IC50 [4] was 8.8 µM, the IC50 [5] was > 100 µM and the clearance [6] was 16 mL/min/kg.
With CC(C)S(=O)(=O)c1n[nH]c2c1CN([C@H]1CO[C@H](c3cc(F)ccc3F)[C@@H](N)C1)C2 the IC50 [1] was > 100 µM, the IC50 [4] was 16 µM and the IC50 [5] was > 100 µM.
In the case of N[C@H]1C[C@@H](N2Cc3[nH]nc(NC(=O)c4ccncc4)c3C2)CO[C@@H]1c1cc(F)ccc1F, the IC50 [4] is reported as 27 µM and the IC50 [5] is reported as > 100 µM.
In the case of N[C@H]1C[C@@H](N2Cc3[nH]nc(NC(=O)c4nccs4)c3C2)CO[C@@H]1c1cc(F)ccc1F, the IC50 [4] is reported as 40 µM.
In the case of N[C@H]1C[C@@H](N2Cc3cn(S(=O)(=O)C4CC4)nc3C2)CO[C@@H]1c1cc(F)ccc1F, the IC50 [1] is reported as > 100 µM, the AUC/dose [2] is reported as 47 µM·h/mg/kg and the IC50 [9] is reported as > 30 µM. It also gave a half-life [11] of 1020 min, a clearance [12] of 1.6 mL/min/kg and a half-life [3] of 372 min. For the same compound, the IC50 [4] was > 100 µM, the bioavailability [13] was 90% and the AUC/dose [10] was 25 µM·h/mg/kg. It also gave a clearance [6] of 0.9 mL/min/kg.
For CCS(=O)(=O)n1cc2c(n1)CN([C@H]1CO[C@H](c3cc(F)ccc3F)[C@@H](N)C1)C2, the IC50 [1] was > 100 µM, the AUC/dose [2] was 22 µM·h/mg/kg and the IC50 [8] was > 60 µM. The IC50 [9] was > 30 µM, the half-life [11] was 780 min and the clearance [12] was 3.3 mL/min/kg. For the same compound, the half-life [3] was 312 min, the IC50 [4] was 69 µM and the bioavailability [13] was 100%. For the same compound, the AUC/dose [10] was 25 µM·h/mg/kg, the IC50 [5] was > 100 µM and the bioavailability [7] was 84%. For the same compound, the clearance [6] was 1.6 mL/min/kg.
For CS(=O)(=O)c1n[nH]c2c1CN([C@H]1CO[C@H](c3cc(F)ccc3F)[C@@H](N)C1)C2, the IC50 [4] was 20 µM and the IC50 [5] was > 100 µM.
Work on N[C@H]1C[C@@H](N2Cc3cn(S(=O)(=O)C4CCCC4)nc3C2)CO[C@@H]1c1cc(F)ccc1F yielded an AUC/dose [2] of 0.9 µM·h/mg/kg, a half-life [3] of 90 min and an IC50 [4] of 50 µM. For the same compound, the clearance [6] was 41 mL/min/kg.
For N[C@H]1C[C@@H](N2Cc3[nH]nc(NS(=O)(=O)CC(F)(F)F)c3C2)CO[C@@H]1c1cc(F)ccc1F, the IC50 [1] was > 100 µM, the IC50 [4] was 32 µM and the IC50 [5] was > 100 µM.
With N[C@H]1C[C@@H](N2Cc3cn(S(=O)(=O)c4ccccc4)nc3C2)CO[C@@H]1c1cc(F)ccc1F the IC50 [4] was > 100 µM.
Compound CCS(=O)(=O)Nc1n[nH]c2c1CN([C@H]1CO[C@H](c3cc(F)ccc3F)[C@@H](N)C1)C2 has an AUC/dose [2] of 3.4 µM·h/mg/kg, a half-life [3] of 126 min and an IC50 [4] of 32 µM. For the same compound, the clearance [6] was 12 mL/min/kg.
With N[C@H]1C[C@@H](N2Cc3cnn(S(=O)(=O)C4CC4)c3C2)CO[C@@H]1c1cc(F)ccc1F the IC50 [1] was > 100 µM, the AUC/dose [2] was 1.7 µM·h/mg/kg and the half-life [3] was 96 min. It also gave an IC50 [4] of 54 µM, a bioavailability [7] of 79% and a clearance [6] of 24 mL/min/kg.
For CCCS(=O)(=O)n1cc2c(n1)CN([C@H]1CO[C@H](c3cc(F)ccc3F)[C@@H](N)C1)C2, the IC50 [1] was > 100 µM, the IC50 [4] was > 100 µM and the IC50 [5] was > 100 µM.
In the case of N[C@H]1C[C@@H](N2Cc3[nH]nc(NS(=O)(=O)c4c[nH]cn4)c3C2)CO[C@@H]1c1cc(F)ccc1F, the IC50 [4] is reported as 6.3 µM.

Reference: ChEMBL document CHEMBL3734760 (Bioorg Med Chem Lett, 2015)
